Experimental data taken from paper PMC4629469 (Bioorganic & medicinal chemistry letters, 2015).

Legend:
[1] = molecular target: T1, M1 recombinant human mAChRs (Homo sapiens, UniProt P11229); assay: [3H]NMS binding to CHO cell membranes expressing M1 mAChR; details: vs compound 1
T1 sequence (P11229 1-460): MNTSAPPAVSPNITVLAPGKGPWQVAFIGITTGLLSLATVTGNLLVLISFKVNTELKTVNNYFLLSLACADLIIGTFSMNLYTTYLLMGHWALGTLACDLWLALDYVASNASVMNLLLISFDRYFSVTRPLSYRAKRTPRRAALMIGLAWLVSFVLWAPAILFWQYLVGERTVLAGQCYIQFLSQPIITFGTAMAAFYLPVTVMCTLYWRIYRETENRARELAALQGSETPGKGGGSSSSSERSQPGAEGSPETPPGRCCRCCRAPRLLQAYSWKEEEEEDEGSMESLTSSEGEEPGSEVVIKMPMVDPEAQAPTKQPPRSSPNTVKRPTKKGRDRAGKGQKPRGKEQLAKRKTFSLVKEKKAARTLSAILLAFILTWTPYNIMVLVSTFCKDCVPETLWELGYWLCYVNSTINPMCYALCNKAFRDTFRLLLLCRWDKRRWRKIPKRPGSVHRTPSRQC

[2] = molecular target: M3 recombinant human mAChRs (Homo sapiens, UniProt P20309); assay: [3H]NMS binding to CHO cell membranes expressing M3 mAChR; details: vs compound 1
M3 recombinant human mAChRs, sequence (P20309 whole entry): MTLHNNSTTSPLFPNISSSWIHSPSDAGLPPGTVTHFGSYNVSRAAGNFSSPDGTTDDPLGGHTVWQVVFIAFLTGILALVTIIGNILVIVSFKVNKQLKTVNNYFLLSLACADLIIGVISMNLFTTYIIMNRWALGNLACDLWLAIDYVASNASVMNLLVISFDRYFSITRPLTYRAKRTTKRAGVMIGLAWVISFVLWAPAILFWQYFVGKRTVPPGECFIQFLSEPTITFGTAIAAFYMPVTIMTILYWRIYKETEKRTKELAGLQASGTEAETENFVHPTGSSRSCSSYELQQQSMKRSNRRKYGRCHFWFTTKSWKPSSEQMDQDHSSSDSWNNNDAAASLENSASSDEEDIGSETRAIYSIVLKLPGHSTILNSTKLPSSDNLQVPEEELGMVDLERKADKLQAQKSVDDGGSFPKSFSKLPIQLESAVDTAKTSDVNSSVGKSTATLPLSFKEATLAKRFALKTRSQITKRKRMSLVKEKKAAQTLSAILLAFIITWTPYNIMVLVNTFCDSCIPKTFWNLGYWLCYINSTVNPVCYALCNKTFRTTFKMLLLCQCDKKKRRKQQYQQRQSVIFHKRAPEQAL

[3] = molecular target: T2, M5 recombinant human mAChRs (Homo sapiens, UniProt P08912); assay: [3H]NMS binding to CHO cell membranes expressing M5 mAChR; details: vs compound 1
T2 sequence (P08912 1-532): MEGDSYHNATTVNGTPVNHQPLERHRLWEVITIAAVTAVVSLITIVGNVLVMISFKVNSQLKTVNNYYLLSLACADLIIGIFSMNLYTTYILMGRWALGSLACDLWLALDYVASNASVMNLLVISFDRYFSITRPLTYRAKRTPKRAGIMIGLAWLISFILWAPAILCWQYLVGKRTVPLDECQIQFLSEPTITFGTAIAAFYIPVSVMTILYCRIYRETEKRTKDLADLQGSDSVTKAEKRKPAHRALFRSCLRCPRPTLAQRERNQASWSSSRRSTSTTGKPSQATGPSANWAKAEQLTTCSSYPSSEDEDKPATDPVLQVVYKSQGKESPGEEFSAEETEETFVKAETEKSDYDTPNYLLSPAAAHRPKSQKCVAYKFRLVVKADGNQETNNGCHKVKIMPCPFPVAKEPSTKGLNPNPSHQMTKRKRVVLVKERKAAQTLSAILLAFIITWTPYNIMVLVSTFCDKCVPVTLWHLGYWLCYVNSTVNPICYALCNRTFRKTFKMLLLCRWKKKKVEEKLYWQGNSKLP

[4] = system: M1, M3, and M5 human mAChRs; assay: [3H]NMS binding, comparison over all three mAChR subtypes
Method in brief: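 Membranes from CHO cells stably expressing recombinant human M1, M3 or M5 mAChR. Inhibition of [3H]N-methylscopolamine binding by the test compound gives IC50, which is converted to Ki by the Cheng–Prusoff equation. Ki is the mean ± SEM of three independent experiments, each run in duplicate. Subtype comparisons use these Ki values at each receptor.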

SMILES | fold higher affinity at M1 compared with compound 1 [1] | fold higher affinity at M3 compared with compound 1 [2] | decrease of affinity at M5 compared with compound 1 [3] | subtype selectivity ([4]; M5 over M1 and M3) | fold increase in affinity of the reverse ester ([4]; 6a vs 4a, all three mAChRs)
COc1ccc(CCOC(=O)C2(c3ccccc3)CCN(C)CC2)cc1OC [Compound 4a] | 2 fold | 19 fold | 30% | not subtype selective | –
COc1ccc(CCC(=O)OCC2(c3ccccc3)CCN(C)CC2)cc1OC [Compound 6a] | – | – | – | – | 1 to 3 fold
